DDE Tn6 FP inh – DD(E)-Tn6 binding inhibition, primary FP screen; Fibrin DD(E) TRITC-Tn6 fluorescence polarization displacement; AID 720509; inhibition, % at 8.3 µM; 370,000 tested, 0.21% active;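 active means inhibition above a per-campaign cutoff: mean of compounds within control limits plus 3 SD, cut at about 15% in these data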;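 further: 0% = median of all compound wells on the plate and 100% = blocking peptide control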
ADAM17 inh – ADAM17 inhibition, QFRET primary screen; P78536; inhibition, % at 6.95 µM; 370,000 tested, 0.83% active; recombinant ADAM17, EDANS/DABCYL FRET peptide cleavage;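 active means inhibition above the mean of compounds lying between control limits plus 3 SD, set per campaign, cut at about 8.5% in these data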;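 further: 0% = DMSO-only wells as the low control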
Target sequence (P78536 215-824 limits assumed): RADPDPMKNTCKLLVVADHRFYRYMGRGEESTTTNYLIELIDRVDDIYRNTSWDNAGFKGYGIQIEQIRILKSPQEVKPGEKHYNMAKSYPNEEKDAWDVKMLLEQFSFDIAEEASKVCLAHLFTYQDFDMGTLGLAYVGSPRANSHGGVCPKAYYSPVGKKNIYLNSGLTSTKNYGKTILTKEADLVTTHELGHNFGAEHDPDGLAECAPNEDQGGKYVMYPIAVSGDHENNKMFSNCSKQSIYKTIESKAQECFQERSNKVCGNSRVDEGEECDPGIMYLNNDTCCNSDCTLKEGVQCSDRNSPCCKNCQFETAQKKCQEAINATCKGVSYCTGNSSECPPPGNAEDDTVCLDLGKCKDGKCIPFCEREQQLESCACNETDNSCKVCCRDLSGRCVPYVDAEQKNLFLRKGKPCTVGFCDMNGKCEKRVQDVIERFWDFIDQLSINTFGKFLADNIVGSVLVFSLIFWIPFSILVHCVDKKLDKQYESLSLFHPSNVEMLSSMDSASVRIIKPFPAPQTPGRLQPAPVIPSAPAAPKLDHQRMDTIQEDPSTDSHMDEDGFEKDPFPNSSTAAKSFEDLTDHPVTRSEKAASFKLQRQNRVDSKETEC
MT1-MMP act inh – inhibitors of human MT1-MMP activation | AID 651647 | GFP/RFP ratio change, % at 20 µM | P50281 | 360,000 tested, 0.061% active | HT1080 RFP-PRO-GFP cells, GFP/RFP ratio fluorescence, overnight; percent of plate control window, DMSO zero;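 active means GFP/RFP ratio change of at least 30% with cell ATP level not reduced by more than half and red fluorescence within 50% of control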
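Test system: HT1080 cells expressing an RFP-PRO-GFP fluorescent reporter construct / Compound dosing: single-point 20 µM compound, 1% DMSO / Schedule: cells overnight before dosing, compound overnight, 37 °C, 5% CO2 / Evaluation: GFP/RFP fluorescence ratio / Control set: DMSO and RFP-L50D-GFP cell wells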
DDE Tn7 FP inh – inhibitors of Tn7 peptide binding to human fibrin DD(E) | P02675 | FP displacement of FITC-Tn7 peptide from fibrin DD(E); 0% = median of compound wells per plate | inhibition, % at 8.3 µM | 370,000 tested, 0.13% active;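 active means inhibition above the mean of compounds falling within the control limits plus 3 SD of them, cut at about 14% in these data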;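 further: 0% = plate median of compound wells and 100% = 10 µM Aha-Tn7 peptide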
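Assay system: Human clot-derived fibrin DD(E) complex | Buffer or medium: Tris/NaCl/CaCl2 buffer, pH 7.8 | Repeats: One replicate per compound | Benchmarks: Aha-Tn7 high control | Measure: % inhibition scaled between sample-field median and high-control FP | Schedule: 10 min plus 3 h, room temperature | Signal: Fluorescence polarization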
ADAM10 inh – inhibits human ADAM10; 370,000 tested, 0.62% active; recombinant ADAM10, EDANS/DABCYL FRET peptide cleavage, 3 h; AID 720582; inhibition, % at 7 µM; O14672;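 active means inhibition above a per-campaign cutoff equal to the mean of compounds falling between control-based bounds plus 3 SD, cut at about 20% in these data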;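 further: 0% = DMSO wells while the 100% control is not disclosed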
ADAM10 ctr – counter-screen for ADAM17 exosite inhibitors: inhibitors of human ADAM10. 2,900 tested, 47% active. inhibition, % at 6.95 µM. recombinant ADAM10, EDANS/DABCYL FRET peptide cleavage, 3 h. shares compounds with ADAM17 inh. AID 743256;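 active means mean inhibition over the triplicate runs exceeds the activity threshold set in the earlier primary screen, cut at about 20% in these data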;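 further: 0% = DMSO wells and 100% = marimastat wells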
ADAM17 confirm – human ADAM17 inhibition, confirmation. shares compounds with ADAM17 inh. recombinant ADAM17, EDANS/DABCYL QFRET peptide cleavage. inhibition, % at 6.95 µM. 2,900 tested, 65% active;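 active means mean inhibition across replicates above the hit cutoff set in the primary screen, cut at about 8.5% in these data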;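 further: 0% = DMSO wells and 100% = marimastat wells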
Active calls of the source: *; · = no result shown. Shown are actives, neighbours in structure and some others; about 1.6% of the full set was active somewhere.

SMILES	DDE Tn6 FP inh	ADAM17 inh	MT1-MMP act inh	DDE Tn7 FP inh	ADAM10 inh	ADAM10 ctr	ADAM17 confirm
Cn1c(Cn2c3ccccc3c3ccccc32)n[nH]c1=S	-4	10*	9	7	17	12	7
Cc1cc(CSc2ccc(Cl)cc2)ccc1N	4	9.7*	-12	0	3	21*	8
Cc1ccc(-n2nc3cc(C)c(N)cc3n2)cc1	-5	-96	-8	0	-370	·	·
N#Cc1c(-c2ccccc2)c(-c2ccccc2)nn(CC(=O)NNC(=O)Nc2ccc(Cl)cc2)c1=O	-2	14*	1	2	15	23*	19*
CC(C)Oc1ccc(C(=O)Nc2ccc(Cl)c(S(=O)(=O)Nc3ccc(Cl)cc3)c2)cc1	-5	10*	-28	0	18	26*	16*
C[C@H](NC(=O)c1nc[nH]c1C(=O)N[C@@H](C)C(=O)OC(C)(C)C)C(=O)OCc1ccccc1	7	3	0	-6	10	·	·
Clc1ccc2nc(CNc3nc(N4CCOCC4)nc4c3ncn4-c3ccsc3)[nH]c2c1	-8	-5	·	4	-14	·	·
O=S(=O)(Nc1ccc2c3c(cccc13)CC2)c1ccc(F)cc1	7	2	-5	2	9	·	·
CCC(C)(C)n1nnnc1C(c1ccc(C)cc1)N(Cc1ccco1)Cc1cccs1 (configuration not stated)	-2	9.4*	-21	4	13	7	5
CCCn1c(C)cc(C(=O)COC(=O)c2cc(S(=O)(=O)NCC(C)C)c(Cl)cc2Cl)c1C	-4	10*	-3	0	15	20*	9.7*
O=C(Nc1ccccc1)Nc1nc(-c2ccccc2)cs1	2	-1	2	5	1	·	·
COc1ccccc1N(CC(O)Cn1c2ccccc2c2ccccc21)S(=O)(=O)c1ccccc1 (configuration not stated)	-2	6	-4	-4	8	·	·
Cc1ccc(NC(=O)CNC(=O)CC23CC4CC(CC(C4)C2)C3)c(O)c1	-9	16*	-1	-14	1	4	6
CSc1cccc(NC(=O)C(=O)NCc2ccccc2)c1	-4	2	4	7	5	·	·
O=C(/C=C/c1cccc([N+](=O)[O-])c1)NCCSCc1cccc(Cl)c1	-7	13*	4	-3	19	22*	12*
CCCCc1c(-c2ccccc2OC)ncn1Cc1ccc(OC)c(Cl)c1	-7	2	·	-5	-11	·	·
CN(CC(=O)Nc1cccc(F)c1)C(=O)c1cn(-c2ccccc2)nc1-c1ccc(Cl)cc1	-9	9.4*	2	4	18	28*	17*
Cc1ccccc1CN1CCCCC(NC(=O)c2ccc3ccccc3c2)C1=O (configuration not stated)	-8	22*	·	8	5	7	8
O=C(OC(C(=O)Nc1cc(Cl)cc(Cl)c1)c1ccccc1)C1=COCCO1 (configuration not stated)	1	9.8*	0	2	14	31*	15*
Cc1cccc(N(CC(=O)Nc2ccccc2-c2ccccc2)S(=O)(=O)c2ccccc2)c1C	-10	9.3*	-10	4	16	28*	16*
COc1ccc(C=NN(C)C(=O)Nc2cccc(Cl)c2)cc1OC	4	0	·	9	-4	·	·
CCC/C(O)=C1\C(=O)CCCC1=NC(C)C(=O)O (configuration not stated)	4	10*	-1	0	6	10	7
C=CCC[C@H](Cc1ccc(F)cc1)C(=O)OC[C@@H](C)NC(=O)[C@@H](CC=C)CC(=O)N[C@H](CO)Cc1ccccc1	-2	3	-3	-1	9	·	·
CCOC(=O)C1=CCN(S(=O)(=O)c2ccccc2C)C1c1ccc(Cl)c(Cl)c1 (configuration not stated)	-1	13*	4	0	16	11	7
Cc1cccc(-n2c(Cc3ccccc3)nnc2SCC(=O)N2CCOCC2)c1	-7	12*	-2	-4	15	-2	3
SMILES	DDE Tn6 FP inh	ADAM17 inh	MT1-MMP act inh	DDE Tn7 FP inh	ADAM10 inh	ADAM10 ctr	ADAM17 confirm
CCc1nnc(NS(=O)(=O)c2ccc(NC(=O)c3cccc(Br)c3)cc2)s1	-6	9.6*	-4	3	2	0	3
CCCCOC(=O)C1=C(C)Nc2nnnn2C1c1ccccc1Cl (configuration not stated)	-1	9.6*	-3	-5	14	16	8
CN(C)c1ccc(C(CNS(=O)(=O)c2ccc3ccccc3c2)c2c[nH]c3ccccc23)cc1 (configuration not stated)	2	9.1*	1	-1	19	26*	20*
COc1ccccc1N1CCN(c2nc(N)c(C#N)c(CC#N)c2C#N)CC1	-6	20*	-2	-2	12	10	11*
CC1CCCCC1NC(=O)C(Cc1ccccc1)NS(=O)(=O)c1cccs1 (configuration not stated)	-4	-2	-4	-4	-1	·	·
Cc1onc(-c2ccccc2Cl)c1C(=O)Nc1cccc2cccnc12	-5	12*	-5	-4	15	20*	18*
Cc1cccnc1NC(=O)c1ccc(Br)o1	1	8.6*	1	-5	-2	-4	0
Cc1cnc(NC(=O)CSc2ccc(Cl)cc2)s1	5	9.0*	-3	0	9	7	7
Cc1ccccc1OCCCSc1nc2ccccc2[nH]1	-9	8.8*	-2	-1	19	15	10*
COc1ccc(NC(=O)CN2C(=O)NC(c3ccccc3)(c3ccccc3)C2=O)cc1	1	4	-2	6	10	·	·
O=C(NCCc1cccs1)C1CC(c2cccc([N+](=O)[O-])c2)=NO1 (configuration not stated)	-1	-4	-1	-6	-5	·	·
CC1CCN(C2(O)C(=O)Nc3ccc([N+](=O)[O-])cc32)CC1 (configuration not stated)	-5	11*	-2	-2	17	12	8
